ChEMBL document CHEMBL1141140, “Antifungal agents. 11. N-substituted derivatives of 1-[(aryl)(4-aryl-1H-pyrrol-3-yl)methyl]-1H-imidazole: synthesis, anti-Candida activity, and QSAR studies” (2005)
≈ marks a conversion by molar mass, not a printed value.

Key:
Format in all cases: functional
[1] = tested on: Candida albicans; test: Ratio of the in vitro minimal inhibitory to that of bifonazole against Candida albicans (MIC(compound)/MIC(bifonazole))
In short: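 Broth microdilution per NCCLS M27-A2 against 12 Candida albicans strains (AIDS oropharyngeal, HIV vulvovaginitis isolates, ATCC 24433 and 20891, lab strains 3153 and CA2). Inoculum ~10^4 cells/mL in RPMI 1640, pH 7.0; DMSO stocks 6.4 mg/mL, twofold dilutions 0.016–64 μg/mL; read at 24 h, 28 °C, no visible growth. Mean MIC over strains converted to μmol/mL, divided by bifonazole MIC.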

[2] = tested on: Candida albicans; test: In vitro concentration causing 50% inhibition of Candida albicans with percentage of resistant strains %R = 0 (MIC > 64 ug/mL) at a range of 0.016-0.5 ug/mL
[3] = tested on: Candida albicans; test: In vitro concentration causing 90% inhibition of Candida albicans with percentage of resistant strains %R = 0 (MIC > 64 ug/mL) at a range of 0.016-0.5 ug/mL
[4] = tested on: Candida albicans; test: In vitro minimal inhibitory concentration against Candida albicans with percentage of resistant strains %R = 0 (MIC > 64 ug/mL) at a range of 0.016-0.5 ug/mL
[5] = tested on: Candida albicans; test: In vitro concentration causing 50% inhibition of Candida albicans with percentage of resistant strains %R = 50 (MIC > 64 ug/mL) at a range of 2-16 ug/mL
[6] = tested on: Candida albicans; test: In vitro minimal inhibitory concentration against Candida albicans with percentage of resistant strains %R = 50 (MIC > 64 ug/mL) at a range of 2-16 ug/mL
[7] = tested on: Candida albicans; test: In vitro concentration causing 90% inhibition of Candida albicans with percentage of resistant strains %R = 50 (MIC > 64 ug/mL) at a range of 2-16 ug/mL
[8] = tested on: Candida albicans; test: In vitro concentration causing 90% inhibition of Candida albicans with percentage of resistant strains %R = 33.33 (MIC > 64 ug/mL) at a range of 0.25-0.5 ug/mL
[9] = tested on: Candida albicans; test: In vitro concentration causing 50% inhibition of Candida albicans with percentage of resistant strains %R = 33.33 (MIC > 64 ug/mL) at a range of 0.25-0.5 ug/mL
[10] = tested on: Candida albicans; test: In vitro minimal inhibitory concentration against Candida albicans with percentage of resistant strains %R = 33.33 (MIC > 64 ug/mL) at a range of 0.25-0.5 ug/mL
[11] = tested on: Candida albicans; test: In vitro concentration causing 90% inhibition of Candida albicans with percentage of resistant strains %R = 33.3 (MIC > 64 ug/mL) at a range of 0.065-4 ug/mL
[12] = tested on: Candida albicans; test: In vitro concentration causing 50% inhibition of Candida albicans with percentage of resistant strains %R = 33.3 (MIC > 64 ug/mL) at a range of 0.065-4 ug/mL
[13] = tested on: Candida albicans; test: In vitro minimal inhibitory concentration against Candida albicans with percentage of resistant strains %R = 33.3 (MIC > 64 ug/mL) at a range of 0.065-4 ug/mL
[14] = tested on: Candida albicans; test: In vitro concentration causing 90% inhibition of Candida albicans with percentage of resistant strains %R = 16.6 (MIC > 64 ug/mL) at a range of 0.5-4 ug/mL
[15] = tested on: Candida albicans; test: In vitro minimal inhibitory concentration against Candida albicans with percentage of resistant strains %R = 16.6 (MIC > 64 ug/mL) at a range of 0.5-4 ug/mL
[16] = tested on: Candida albicans; test: In vitro concentration causing 50% inhibition of Candida albicans with percentage of resistant strains %R = 16.6 (MIC > 64 ug/mL) at a range of 0.5-4 ug/mL

## Cn1cc(-c2ccccc2)c(C(c2ccc3ccccc3c2)n2ccnc2)c1 (centres undefined)
[1]
  Ratio: 63

## CCCn1cc(-c2ccc(Cl)cc2)c(C(c2ccccc2)n2ccnc2)c1 (centres undefined)
[2]
  MIC50: 0.016 µg/mL (≈ 0.0426 µM)
[3]
  MIC90: 0.032 µg/mL (≈ 0.0851 µM)
[4]
  MIC: 0.096 µg/mL (≈ 0.255 µM)
[1]
  Ratio: 0.023

## c1ccc(C(c2ccn(-c3ccccc3)c2)n2ccnc2)cc1 (centres undefined)
[1]
  Ratio: 2.3

## Cn1cc(-c2ccccc2)c(C(c2cccc3ccccc23)n2ccnc2)c1 (centres undefined)
[1]
  Ratio: 6

## COc1ccc(C(Cc2cccc(Cl)c2)n2ccnc2)cc1 (centres undefined)
[1]
  Ratio: 44

## COc1ccc(C(Cc2ccccc2F)n2ccnc2)cc1 (centres undefined)
[1]
  Ratio: 49

## Clc1ccc(-c2cn(-c3ccccc3)cc2C(c2ccccc2)n2ccnc2)cc1 (centres undefined)
[5]
  MIC50: 4 µg/mL (≈ 9.76 µM)
[6]
  MIC: 7 µg/mL (≈ 17.1 µM)
[1]
  Ratio: 1.5
[7]
  MIC90: 16 µg/mL (≈ 39 µM)

## COc1ccc(C(Cc2ccccc2[N+](=O)[O-])n2ccnc2)cc1 (centres undefined)
[1]
  Ratio: 97

## Clc1ccc(-c2c[nH]cc2C(c2ccc(Cl)cc2Cl)n2ccnc2)cc1 (centres undefined)
[8]
  MIC90: 0.5 µg/mL (≈ 1.24 µM)
[9]
  MIC50: 0.25 µg/mL (≈ 0.621 µM)
[10]
  MIC: 4.2 µg/mL (≈ 10.4 µM)
[1]
  Ratio: 0.92

## COc1ccc(C(Cc2ccccc2-n2cccc2)n2ccnc2)cc1 (centres undefined)
[1]
  Ratio: 7.8

## Fc1ccc(-n2ccc(C(c3ccc(Cl)cc3)n3ccnc3)c2)cc1 (centres undefined)
[1]
  Ratio: 2.7

## COc1ccc(C(Cc2ccc(F)cc2)n2ccnc2)cc1 (centres undefined)
[1]
  Ratio: 23

## Oc1ccc(-c2c[nH]cc2C(c2ccc(Cl)cc2Cl)n2ccnc2)cc1 (centres undefined)
[1]
  Ratio: 26

## COc1ccc(C(Cc2ccc([N+](=O)[O-])cc2)n2ccnc2)cc1 (centres undefined)
[1]
  Ratio: 17

## Cc1ccc(C(c2ccn(-c3ccccc3)c2)n2ccnc2)cc1 (centres undefined)
[1]
  Ratio: 1.2

## Clc1ccc(-c2c[nH]cc2C(c2ccccc2)n2ccnc2)cc1 (centres undefined)
[11]
  MIC90: 4 µg/mL (≈ 12 µM)
[12]
  MIC50: 0.125 µg/mL (≈ 0.374 µM)
[13]
  MIC: 2.5 µg/mL (≈ 7.49 µM)
[1]
  Ratio: 0.66

## COC(=O)/C=C/n1cc(-c2ccc(Cl)cc2)c(C(c2ccccc2)n2ccnc2)c1 (centres undefined)
[14]
  MIC90: 4 µg/mL (≈ 9.57 µM)
[15]
  MIC: 1.62 µg/mL (≈ 3.88 µM)
[16]
  MIC50: 2 µg/mL (≈ 4.79 µM)
[1]
  Ratio: 0.34

## COc1ccc(C(Cc2ccccc2Cl)n2ccnc2)cc1 (centres undefined)
[1]
  Ratio: 63

## Fc1ccc(C(c2ccn(-c3ccccc3)c2)n2ccnc2)cc1 (centres undefined)
[1]
  Ratio: 1.8

## c1ccc(-c2c[nH]cc2C(c2cccc3ccccc23)n2ccnc2)cc1 (centres undefined)
[1]
  Ratio: 1.7

## O=[N+]([O-])c1ccc(-c2c[nH]cc2C(c2ccc(Cl)cc2Cl)n2ccnc2)cc1 (centres undefined)
[1]
  Ratio: 4.5

## CC(Cc1ccc(Cl)cc1Cl)n1ccnc1.COc1ccccc1 (centres undefined)
[1]
  Ratio: 1

## COc1ccc(C(Cc2cccc(F)c2)n2ccnc2)cc1 (centres undefined)
[1]
  Ratio: 51

## FC(F)(F)c1ccc(-c2c[nH]cc2C(c2ccc(Cl)cc2Cl)n2ccnc2)cc1 (centres undefined)
[1]
  Ratio: 2.2
